Published values gathered from unrelated publications.

CC#CCOc1ccc(/C=C/c2cc(OC)cc(OC)c2-c2cnnn2C(=O)NC(C)C)cc1  inhibition (RAW264.7; NO release, inhibitor, Griess; 10 µM, LPS-stimulated): 78.7%
N#Cc1ccc(Oc2ccc(C(=O)C(Cl)Cl)cc2[N+](=O)[O-])cc1  inhibition (NCI-H1299; cell growth or viability, MTT; 2.5 µM): 96.2%
CC#CCOc1ccc(/C=C/c2cc(OC)cc(OC)c2-c2cnnn2C(=O)NCCc2ccccc2)cc1  inhibition (RAW264.7; NO release, inhibitor, Griess; 10 µM, LPS-stimulated): 82.3%
C=CC(=O)NC1CCN(c2ncc3ncnc(Nc4ccc(Oc5ccc6c(c5)ncn6C)c(C)c4)c3n2)CC1  EC50 (NCI-H1437; cell growth or viability): 4990 nM
O=C(c1ccc(Oc2ccc(OCc3ccccc3)cc2)c([N+](=O)[O-])c1)C(Cl)Cl  inhibition (NCI-H1299; cell growth or viability, MTT; 2.5 µM): 86.4%
O=C1C(NCCc2ccc(O)cc2)=CC2=NCCc3c[nH]c1c32  IC50 (Babesia divergens; parasite growth, SYBR Green; 60 h, blood stage): 404 nM
CC(=O)OCCCOc1ccc(C(=O)C(Cl)Cl)cc1[N+](=O)[O-]  inhibition (NCI-H1299; cell growth or viability, MTT; 2.5 µM): 60.3%
CN(Cc1ccc(C(C)(C)C)cc1)Cc1cccc2ccccc12  inhibition zone (Trichophyton mentagrophytes; microbial growth, disc diffusion; ATCC18748; 0.256 µg/mL, 72 h): ≥ 55 mm
CC(=O)c1ccc(Oc2ccc(C(=O)C(Cl)Cl)cc2[N+](=O)[O-])cc1  inhibition (NCI-H1299; cell growth or viability, MTT; 2.5 µM): 92.2%
Cc1c(C(N)=S)c(N)n(N)c(=O)c1C#N  inhibition zone (Enterobacter cloacae; microbial growth, well diffusion; ATCC23355; 500 µg/mL): 19 mm
CN(Cc1ccc(C2(C(F)(F)F)CC2)cc1)Cc1cccc2ccccc12.Cl  MFC (Trichophyton mentagrophytes; microbial killing, broth dilution; ATCC18748; 72 h): 8000 µg/mL
C#CCOc1ccc(/C=C/c2cc(OC)cc(OC)c2-c2cnnn2C(=O)NCCC)cc1  inhibition (RAW264.7; NO release, inhibitor, Griess; 10 µM, LPS-stimulated): 94.2%
